The source made the active and inactive calls. No cut-off for these calls is given here.
Key:
[1] = Cytotoxicity against immortalized human SV-HUC1 cells after 72 hrs by MTT assay; type: cell-based; conditions: sv-huc1, 72 h
Summary of the method: (§1)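 Cells seeded 1800/well in 96-well plates, preincubated overnight at 37 °C, then exposed to graded concentrations for 72 h at 37 °C (NTUB1, PC3 in RPMI 1640; SV-HUC1 in F12; 10% FBS, 5% CO2). MTT (2 mg/mL) added 3 h, formazan dissolved in DMSO, absorbance 540 nm; viability as percent of control; IC50 by median-effect analysis, mean ± SD.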

[2] = Cytotoxicity against human NTUB1 cells after 72 hrs by MTT assay; type: functional, cell-based; conditions: NTUB1, 72 h; summary of the method: as §1
PC-3 = assay: Cytotoxicity against human PC3 cells after 72 hrs by MTT assay; type: functional, cell-based; summary of the method: as §1
[3] = Cell cycle arrest in human NTUB1 cells assessed as accumulation at subG1 phase at 25 uM after 24 hrs by propidium iodide staining based flow cytometric analysis (reference value: 6.68%); type: functional
Summary of the method: (§2)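 8×10^5 NTUB1 cells plated, treated 24 h (alongside 10 µM cisplatin, 1 mM NAC, 50 µM H2O2 controls); harvested by trypsinization, fixed overnight in ice-cold MeOH at −20 °C, stained with 50 µg/mL propidium iodide plus 50 µg/mL RNase A in PBS 30 min at room temperature; cell-cycle phase fractions and sub-G1 (apoptotic) DNA content by FACScan flow cytometry; three independent experiments.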

[4] = Increase in ROS generation in human NTUB1 cells at 10 uM after 24 hrs by H2DCFDA staining based flow cytometeric analysis relative to control; type: functional
Summary of the method: (§3)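 NTUB1 cells (3×10^5 per 6 cm dish) treated 24 h (20 µM cisplatin and 1 mM NAC controls; medium-only control); 10 µM H2DCFDA added 30 min before harvest; trypsinized, PBS-washed, DCF green fluorescence (525 nm band pass, region M1) measured immediately by flow cytometry; percent change vs control; mean ± SD, n = 3.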

[5] = Cell cycle arrest in human NTUB1 cells assessed as accumulation at subG1 phase after 24 hrs by propidium iodide staining based flow cytometric analysis; type: functional; summary of the method: as §2
[6] = Cell cycle arrest in human NTUB1 cells assessed as accumulation at G1 phase at 25 uM after 24 hrs by propidium iodide staining based flow cytometric analysis (reference value: 50.64%); type: functional; summary of the method: as §2
[7] = Cell cycle arrest in human NTUB1 cells assessed as accumulation at S phase at 25 uM after 24 hrs by propidium iodide staining based flow cytometric analysis (reference value: 20.37%); type: functional; summary of the method: as §2
[8] = Cell cycle arrest in human NTUB1 cells assessed as accumulation at G2/M phase at 25 uM after 24 hrs by propidium iodide staining based flow cytometric analysis (reference value: 20.37%); type: functional; summary of the method: as §2
[9] = Induction of apoptosis in human NTUB1 cells assessed as increase in JC-1 probe monomers at 10 uM after 24 hrs by flow cytometric analysis; type: functional
Summary of the method: (§4)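 NTUB1 bladder carcinoma cells (3 × 10^5) in RPMI 1640 with 10% FBS at 37 °C, 5% CO2, exposed to test agent (10, 25 or 50 µM) with 10 µM CCCP as positive control. Stained 30 min with 1 µM JC-1 in medium, washed, trypsinised, resuspended in PBS/2% BSA. Flow cytometry read green monomer and red aggregate fluorescence; the aggregate/monomer ratio represents membrane potential.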

[10] = target: Cellular tumor antigen p53 (Homo sapiens) (UniProt P04637); assay: Increase in p53 phosphorylation in human NTUB1 cells after 24 hrs by Western blot analysis; type: cell-based
Summary of the method: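 NTUB1 cells exposed 24 h to 0–50 µM (10 µM cisplatin comparator), or to 50 µM with or without 1 mM NAC; lysed in boiled sample buffer, SDS–PAGE, nitrocellulose semi-dry transfer, milk-blocked in TBST, primary antibodies (p-p53 Ser15, p53 DO1, β-actin) overnight at 4 °C, secondary 1 h, ECL detection; triplicate experiments.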

NTUB1 = assay: Induction of apoptosis in human NTUB1 cells assessed as activation of caspase 3 at 10 to 50 uM by Western blot analysis; type: functional, cell-based
[11] = Cell cycle arrest in human NTUB1 cells assessed as accumulation at subG1 phase at 50 uM after 24 hrs by propidium iodide staining based flow cytometric analysis (reference value: 6.68%); type: functional; summary of the method: as §2
[12] = Cell cycle arrest in human NTUB1 cells assessed as accumulation at G1 phase at 50 uM after 24 hrs by propidium iodide staining based flow cytometric analysis (reference value: 50.64%); type: functional; summary of the method: as §2
[13] = Cell cycle arrest in human NTUB1 cells assessed as accumulation at S phase at 50 uM after 24 hrs by propidium iodide staining based flow cytometric analysis (reference value: 20.37%); type: functional; summary of the method: as §2
[14] = Cell cycle arrest in human NTUB1 cells assessed as accumulation at G2/M phase at 50 uM after 24 hrs by propidium iodide staining based flow cytometric analysis (reference value: 20.37%); type: functional; summary of the method: as §2
[15] = Cell cycle arrest in human NTUB1 cells assessed as accumulation at subG1 phase at 75 uM after 24 hrs by propidium iodide staining based flow cytometric analysis (reference value: 6.68%); type: functional; summary of the method: as §2
[16] = Cell cycle arrest in human NTUB1 cells assessed as accumulation at G1 phase at 75 uM after 24 hrs by propidium iodide staining based flow cytometric analysis (reference value: 50.64%); type: functional; summary of the method: as §2
[17] = Cell cycle arrest in human NTUB1 cells assessed as accumulation at S phase at 75 uM after 24 hrs by propidium iodide staining based flow cytometric analysis (reference value: 20.37%); type: functional; summary of the method: as §2
[18] = Cell cycle arrest in human NTUB1 cells assessed as accumulation at G2/M phase at 75 uM after 24 hrs by propidium iodide staining based flow cytometric analysis (reference value: 20.37%); type: functional; summary of the method: as §2
[19] = Induction of apoptosis in human NTUB1 cells assessed as increase in JC-1 probe monomers at 25 uM after 24 hrs by flow cytometric analysis; type: functional
Summary of the method: (§5)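 NTUB1 cells (3×10^5) treated with 10, 25 or 50 µM (10 µM CCCP control), then loaded with 1 µM JC-1 in medium 30 min; washed in PBS, trypsinized, resuspended in PBS/2% BSA; green monomer (R2) and red aggregate (R1) fluorescence by flow cytometry, aggregate/monomer ratio representing membrane potential.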

[20] = Induction of apoptosis in human NTUB1 cells assessed as increase in JC-1 probe monomers at 50 uM after 24 hrs by flow cytometric analysis; type: functional; summary of the method: as §5
[21] = Induction of apoptosis in human NTUB1 cells assessed as decrease in JC-1 aggregation at 10 uM after 24 hrs by flow cytometric analysis; type: functional; parameters: scale not given: the % may be the effect or the level left; summary of the method: as §4
[22] = Induction of apoptosis in human NTUB1 cells assessed as decrease in JC-1 aggregation at 25 uM after 24 hrs by flow cytometric analysis; type: functional; parameters: scale not given: the % may be the effect or the level left; summary of the method: as §5
[23] = Induction of apoptosis in human NTUB1 cells assessed as decrease in JC-1 aggregation at 50 uM after 24 hrs by flow cytometric analysis; type: functional; parameters: scale not given: the % may be the effect or the level left; summary of the method: as §5
[24] = Increase in ROS generation in human NTUB1 cells at 25 uM after 24 hrs by H2DCFDA staining based flow cytometeric analysis relative to control; type: functional; summary of the method: as §3

Chain of Cellular tumor antigen p53 (Homo sapiens) (P04637 whole entry, looked up): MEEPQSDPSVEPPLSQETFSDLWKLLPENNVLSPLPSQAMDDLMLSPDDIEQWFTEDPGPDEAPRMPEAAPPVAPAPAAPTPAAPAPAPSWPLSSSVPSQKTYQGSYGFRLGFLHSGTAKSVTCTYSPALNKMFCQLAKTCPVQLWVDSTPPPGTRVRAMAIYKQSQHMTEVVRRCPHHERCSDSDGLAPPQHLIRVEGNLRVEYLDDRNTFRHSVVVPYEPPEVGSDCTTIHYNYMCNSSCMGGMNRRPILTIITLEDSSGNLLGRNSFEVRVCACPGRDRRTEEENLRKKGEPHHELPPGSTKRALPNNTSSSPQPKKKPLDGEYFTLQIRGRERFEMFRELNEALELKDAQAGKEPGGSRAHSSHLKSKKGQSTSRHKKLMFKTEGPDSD

- Activity [10]: Dose-dependent effect
Compound: C=C(C)[C@@H]1CC[C@]2(C)[C@H](C(=O)C=C3[C@@H]4C[C@@](C)(C(=O)NC(C)C)CC[C@]4(C)CC[C@]32C)[C@@]1(C)CCC(=O)NC(C)C
- Activity [1]: Non-toxic
- IC50 [2]: 4.76 µM
- Activity (PC-3): Active
- Activity [3]: 20.4%
- Activity [4]: 66.1%
- Activity [5]: Dose-dependent effect
- Activity [6]: 49.5%
- Activity [7]: 12.7%
- Activity [8]: 12.7%
- Activity [9]: 94.14%
- Activity (NTUB1): inactive
- Activity [11]: 55.7%
- Activity [12]: 35.7%
- Activity [13]: 3.15%
- Activity [14]: 5.22%
- Activity [15]: 78.4%
- Activity [16]: 14.7%
- Activity [17]: 2.79%
- Activity [18]: 4%
- Activity [19]: 87.17%
- Activity [20]: 55.65%
- Activity [21]: 5.45%
- Activity [22]: 12.65%
- Activity [23]: 44.07%
- Activity [24]: 85.6%

Reference: ChEMBL document CHEMBL1806419, “18β-Glycyrrhetinic acid derivatives induced mitochondrial-mediated apoptosis through reactive oxygen species-mediated p53 activation in NTUB1 cells” (Bioorg Med Chem, 2011)
